Source: PubChem
Only some compounds are listed: those with a hit (about 3.5% of all), similar ones and a draw of the others.
rCAG binder: binders of r(CAG) RNA repeats, primary screen, biochemical, fluorescence; r(CAG) RNA repeat, TO-PRO-1 dye displacement fluorescence; inhibition, % at 3 µM; 370,000 compounds, 1.3% hits; AID 651821, 2012;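 active = inhibition above the plate cutoff, the mean of all test compounds on that plate plus 3 SD, cut at about 35% in these data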;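 note: 0% = DMSO alone and 100% = 100 µM mitoxantrone as full dye displacement; higher means more dye released from RNA so lower well fluorescence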
SIAE inh: human SIAE inhibitors, primary screen, biochemical, fluorescence polarization, FP-Rh probe, 1536-well HTS; Sialate O-acetylesterase (Homo sapiens), Q9HAT2; SIAE FP-Rh probe binding; inhibition, % at 9.66 µM; 370,000 compounds, 0.69% hits;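 active = inhibition above a cutoff: mean of compounds within the control limits plus 3 SD of those, cut at about 17% in these data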;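 note: 0% = plate median of compound wells and 100% = probe without SIAE protein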
Target sequence (Q9HAT2 whole entry, looked up): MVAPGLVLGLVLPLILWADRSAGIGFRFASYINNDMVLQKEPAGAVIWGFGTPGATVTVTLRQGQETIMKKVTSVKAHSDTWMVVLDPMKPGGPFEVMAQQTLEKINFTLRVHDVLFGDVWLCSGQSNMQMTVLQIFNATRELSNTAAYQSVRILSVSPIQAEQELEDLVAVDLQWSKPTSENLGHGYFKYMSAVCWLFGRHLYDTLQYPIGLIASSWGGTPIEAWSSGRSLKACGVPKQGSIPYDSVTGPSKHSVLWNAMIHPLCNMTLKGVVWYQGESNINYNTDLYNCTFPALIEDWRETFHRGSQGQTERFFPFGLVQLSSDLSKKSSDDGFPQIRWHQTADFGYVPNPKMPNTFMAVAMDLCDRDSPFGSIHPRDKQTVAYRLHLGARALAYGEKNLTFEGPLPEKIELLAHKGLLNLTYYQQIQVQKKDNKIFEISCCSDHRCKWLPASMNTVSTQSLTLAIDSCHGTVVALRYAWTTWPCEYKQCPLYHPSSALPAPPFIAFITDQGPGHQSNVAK
mABHD4 FP: ABHD4 inhibitors, primary screen, biochemical, fluorescence polarization, mouse; (Lyso)-N-acylphosphatidylethanolamine lipase (Mus musculus), Q8VD66; AID 720543, 2013; inhibition, % at 8.92 µM; purified mABHD4, FP-Rh probe fluorescence polarization; 370,000 compounds, 0.54% hits;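 active = inhibition exceeding the mean over every tested compound plus 3 SD, cut at about 30% in these data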;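 note: 0% = plate median of compound wells and 100% = S159A mutant with DMSO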
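Assay system: mABHD4 protein; medium: HEPES pH 7.0, NaCl, Pluronic buffer; dosing: 8.92 µM, single dose; schedule: 45 min + 60 min at 25 °C; signal: FP readout, ex 525 nm / em 598 nm; read-out: normalized percent inhibition of probe labeling; repeats: single replicate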
TCR CD3 inh: inhibitors of human TCR-CD3 interaction, primary screen, biochemical, fluorescence, TAMRA-labeled TCR probe; inhibition, % at 9.4 µM; 360,000 compounds, 0.37% hits; AID 651800, 2012; in the data active = inhibition above about 19%;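 note: recombinant mutant TCR 2C K166C tagged with TAMRA read by polarization; 0% = receptor in buffer alone and 100% = receptor with positive control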
PRMT1 inh: PRMT1 methyltransferase inhibitors, primary screen, biochemical, fluorescence polarization; Protein arginine N-methyltransferase 1 (Homo sapiens), Q99873; recombinant PRMT1, activity-based probe fluorescence polarization; inhibition, % at 2.79 µM; 370,000 compounds, 1.3% hits; AID 652257, 2013;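 active = inhibition above about 21% made by adding two undisclosed values, limit read from the data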
HTRA1 inhibitor: HTRA1 serine protease inhibitors, primary screen, biochemical, fluorescence polarization, HTS; inhibition, % at 5.96 µM; AID 504803, 2011; recombinant HTRA1, FP-rhodamine activity-based probe; Q92743; 340,000 compounds, 0.5% hits; in the data active = inhibition above about 36%;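 note: 0% = enzyme with DMSO and 100% = wells lacking enzyme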
Numbers without * were called inactive.

How did COc1cccc(OC)c1NC(=O)OC1CCC12CCC(c1ccccc1)CC2 (stereo not drawn) do in these assays?
SIAE inh: 6; mABHD4 FP: -6; PRMT1 inh: -3

Results for CC#CC(=O)N[C@H]1CC[C@@]23CCCN2C(=O)CCC[C@H]3[C@H]1C ?
SIAE inh: 0; mABHD4 FP: 3; PRMT1 inh: -2

Results for CS(=O)(=O)C1=NSC2=NC(=O)/C(=C\c3ccc(OS(=O)(=O)c4ccccc4)cc3)C(=N)N21 ?
rCAG binder: 30; SIAE inh: -11; mABHD4 FP: -5; TCR CD3 inh: 6; PRMT1 inh: -2; HTRA1 inhibitor: -5

Results for CCCCOCCCNC(=O)C[C@H]1C[C@@]2(C(=O)OC)C(=C[C@H](C3CCCC3)O[C@@H]2C)N(Cc2cccc3ccccc23)C1=O ?
rCAG binder: 8; SIAE inh: 0; mABHD4 FP: -4; PRMT1 inh: 5

Results for Oc1cc2c(cc1O)[C@@H](c1ccccc1)CNCC2 ?
rCAG binder: 2; SIAE inh: 10; mABHD4 FP: 13; TCR CD3 inh: -1; PRMT1 inh: 23*; HTRA1 inhibitor: 10

Results for CCOC(=O)C(=O)N/N=C(/c1ccccc1)c1ccc(OC)cc1 ?
rCAG binder: -5; SIAE inh: 0; mABHD4 FP: -1; TCR CD3 inh: 8; PRMT1 inh: -3; HTRA1 inhibitor: 4

What do the screens show for `COC(=O)c1ccc(COc2ccc(/C=C(\C#N)c3nc4ccccc4[nH]3)cc2OC)o1`?
rCAG binder: 18; SIAE inh: -54; mABHD4 FP: -36; TCR CD3 inh: 3; PRMT1 inh: -5; HTRA1 inhibitor: -29

Results for Nc1c(N2CCCC2)cc(Cl)c2nonc12 ?
HTRA1 inhibitor: 37*

Results for CCCCc1ccc(-c2noc(CCC(=O)NCC)n2)cc1 ?
SIAE inh: 2; mABHD4 FP: -7; PRMT1 inh: -1

What do the screens show for `Cc1cccc(C)c1NC(=O)C(c1ccc(-c2ccccc2)cc1)n1c(=O)c(-c2ccco2)nc2ccccc21` (stereo not drawn)?
rCAG binder: 41*; SIAE inh: -27; mABHD4 FP: -20; TCR CD3 inh: -12; PRMT1 inh: 11

How did O=C(CCl)NC1CCCCN(Cc2ccc(OC(F)(F)F)cc2)C1=O (stereo not drawn) do in these assays?
rCAG binder: 1; SIAE inh: 5; mABHD4 FP: 2; PRMT1 inh: 1

Results for O=C(N/N=C\c1ccc(Sc2ccccn2)o1)c1cccc(F)c1 ?
rCAG binder: 1; SIAE inh: 0; mABHD4 FP: -23; TCR CD3 inh: -6; PRMT1 inh: 4; HTRA1 inhibitor: -4

How did Cc1ccc2c(c1)sc(C)[n+]2CCCS(=O)(=O)[O-] do in these assays?
rCAG binder: 11; SIAE inh: -12; mABHD4 FP: -5; TCR CD3 inh: 9; PRMT1 inh: 62*; HTRA1 inhibitor: 0

How did COC(=O)C[C@@H]1CC[C@H]2[C@@H](COc3ccc(NC(=O)c4ccc(C(F)(F)F)cc4)cc3C(=O)N2C)O1 do in these assays?
rCAG binder: 3; SIAE inh: 1; mABHD4 FP: 2; PRMT1 inh: 1

How did O=C(OCC#CCSc1nnc(-c2cccc3ccccc23)o1)C1CCCC1 do in these assays?
SIAE inh: 4; mABHD4 FP: 2; PRMT1 inh: 1

Results for O=C(NC1CCCC1)c1ccc2nc(-c3ccco3)c(-c3ccco3)nc2c1 ?
HTRA1 inhibitor: 58*

What do the screens show for `COc1cc(NC(=O)CN(c2cc(C)cc(C)c2)S(=O)(=O)c2c(C)[nH]c(=O)[nH]c2=O)cc(OC)c1`?
rCAG binder: 29; SIAE inh: -5; mABHD4 FP: -6; TCR CD3 inh: 3; PRMT1 inh: 3; HTRA1 inhibitor: -11

Results for O=C1C(=O)c2cccnc2-c2ncccc21 ?
rCAG binder: 3; SIAE inh: -4; mABHD4 FP: 1; TCR CD3 inh: 5; PRMT1 inh: 22*

Results for COc1ccc(Cc2nnc(N)s2)cc1OC ?
rCAG binder: -2; SIAE inh: -4; mABHD4 FP: 0; TCR CD3 inh: 0; PRMT1 inh: 1; HTRA1 inhibitor: 1

What do the screens show for `COC(=O)c1ccccc1NC1=C/C(=N\S(=O)(=O)c2ccc(C(=O)O)cc2)c2ccccc2C1=O`?
HTRA1 inhibitor: 45*

Results for CCN1C=CC2=C(C#N)C(N)C(C#N)(C#N)C(c3ccccc3C(F)(F)F)C2C1 (stereo not drawn) ?
rCAG binder: -2; SIAE inh: 6; mABHD4 FP: 15; TCR CD3 inh: 8; PRMT1 inh: 22*; HTRA1 inhibitor: -2

What do the screens show for `O=Cc1cc(N=Nc2cccc(C(=O)O)c2)ccc1O`?
rCAG binder: 1; SIAE inh: -33; mABHD4 FP: 18; TCR CD3 inh: -6; PRMT1 inh: 6; HTRA1 inhibitor: 11

How did Cc1ccc(NC(=O)CN(C)Cc2c(O)ccc3ccccc23)cc1 do in these assays?
rCAG binder: 1; SIAE inh: -6; mABHD4 FP: 5; TCR CD3 inh: 2; PRMT1 inh: 21*

What do the screens show for `CCn1c(=O)n(CC(=O)N2CCN(C(C)=O)CC2)c(=O)c2ccccc21`?
rCAG binder: 0; SIAE inh: 2; mABHD4 FP: 5; PRMT1 inh: -4

How did Cc1ccc2[nH]c(O)c(N=NC(N)=S)c2c1 do in these assays?
rCAG binder: 3; SIAE inh: 6; mABHD4 FP: 1; TCR CD3 inh: 1; PRMT1 inh: -1; HTRA1 inhibitor: -3

Results for CC[C@]12CCCN3CCc4c(n(c5ccccc45)[C@](O)(C(=O)OC)C1)[C@@H]32 ?
rCAG binder: 2; SIAE inh: 0; mABHD4 FP: -4; TCR CD3 inh: 8; PRMT1 inh: -1; HTRA1 inhibitor: -2

Results for CCN1CCN(C2=C(NS(=O)(=O)c3ccc(Br)cc3)C(=O)c3ccccc3C2=O)CC1 ?
rCAG binder: 7; SIAE inh: 9; mABHD4 FP: 6; TCR CD3 inh: 0; PRMT1 inh: 22*; HTRA1 inhibitor: 6

How did COC(=O)[C@H](C)NC(=O)[C@H](CC(C)C)NC(=O)OC(C)(C)C do in these assays?
rCAG binder: 2; SIAE inh: -4; mABHD4 FP: -2; PRMT1 inh: 3
